Active and inactive are the calls of the source. The rule behind the calls is not given here.
Key:
Glucocorticoid receptor = molecular target: T1, Glucocorticoid receptor (Homo sapiens, UniProt P04150); assay: Antagonist activity at human glucocorticoid receptor expressed in CHO-K1 cells harboring firefly luciferase gene after 20 hrs by One-Glo luciferase reporter gene assay; assay type: cell-based
T1 sequence (P04150 whole entry): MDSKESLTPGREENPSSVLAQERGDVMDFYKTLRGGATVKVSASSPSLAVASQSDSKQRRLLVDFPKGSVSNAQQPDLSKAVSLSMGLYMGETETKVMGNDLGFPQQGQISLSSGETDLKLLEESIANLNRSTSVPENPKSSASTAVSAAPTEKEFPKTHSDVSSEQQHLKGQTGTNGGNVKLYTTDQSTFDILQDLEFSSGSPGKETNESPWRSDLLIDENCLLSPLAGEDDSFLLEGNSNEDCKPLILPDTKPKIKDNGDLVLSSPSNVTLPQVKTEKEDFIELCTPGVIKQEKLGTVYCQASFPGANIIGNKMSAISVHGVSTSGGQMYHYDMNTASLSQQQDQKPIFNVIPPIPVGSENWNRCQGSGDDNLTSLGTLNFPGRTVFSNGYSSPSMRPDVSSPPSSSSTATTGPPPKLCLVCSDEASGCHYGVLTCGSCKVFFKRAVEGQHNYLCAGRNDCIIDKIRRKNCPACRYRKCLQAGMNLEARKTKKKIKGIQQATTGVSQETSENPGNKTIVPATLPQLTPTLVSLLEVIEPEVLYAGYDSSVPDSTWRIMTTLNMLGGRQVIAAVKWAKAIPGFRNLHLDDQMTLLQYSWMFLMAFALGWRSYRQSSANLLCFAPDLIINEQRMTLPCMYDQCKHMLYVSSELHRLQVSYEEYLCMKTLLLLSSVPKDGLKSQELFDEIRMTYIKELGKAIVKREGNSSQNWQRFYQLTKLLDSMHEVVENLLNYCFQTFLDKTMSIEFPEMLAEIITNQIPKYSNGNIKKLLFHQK

[1] = molecular target: T2, Progesterone receptor (Homo sapiens) (UniProt P06401); assay: Agonist activity at human progesterone receptor expressed in CHO-K1 cells harboring firefly luciferase gene after 20 hrs by One-Glo luciferase reporter gene assay; assay type: cell-based
T2 sequence (whole entry): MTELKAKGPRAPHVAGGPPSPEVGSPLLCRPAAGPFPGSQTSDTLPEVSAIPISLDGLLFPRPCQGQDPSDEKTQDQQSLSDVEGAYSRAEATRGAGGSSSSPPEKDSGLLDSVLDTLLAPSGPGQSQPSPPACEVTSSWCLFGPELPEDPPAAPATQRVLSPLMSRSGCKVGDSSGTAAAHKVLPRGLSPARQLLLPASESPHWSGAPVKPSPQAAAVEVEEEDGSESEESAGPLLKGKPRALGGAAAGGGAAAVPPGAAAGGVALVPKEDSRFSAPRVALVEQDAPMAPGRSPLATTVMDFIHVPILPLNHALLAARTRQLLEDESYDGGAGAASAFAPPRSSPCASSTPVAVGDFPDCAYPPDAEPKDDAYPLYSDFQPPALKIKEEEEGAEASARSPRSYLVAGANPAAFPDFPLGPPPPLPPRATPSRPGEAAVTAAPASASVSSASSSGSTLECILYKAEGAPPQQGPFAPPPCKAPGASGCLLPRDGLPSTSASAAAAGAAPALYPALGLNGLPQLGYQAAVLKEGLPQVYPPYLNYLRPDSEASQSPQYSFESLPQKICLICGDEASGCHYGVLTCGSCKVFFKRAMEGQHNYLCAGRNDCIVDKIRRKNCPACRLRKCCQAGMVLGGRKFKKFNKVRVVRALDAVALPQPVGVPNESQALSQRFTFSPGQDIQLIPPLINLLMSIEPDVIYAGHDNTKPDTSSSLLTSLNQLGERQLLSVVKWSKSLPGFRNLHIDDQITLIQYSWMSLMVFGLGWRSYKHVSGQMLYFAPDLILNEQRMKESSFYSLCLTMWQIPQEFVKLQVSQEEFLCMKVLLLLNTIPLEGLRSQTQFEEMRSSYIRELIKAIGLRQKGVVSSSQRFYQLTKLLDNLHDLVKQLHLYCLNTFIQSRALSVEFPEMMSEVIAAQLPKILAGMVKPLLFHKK
Procedure, shortened: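 Cell-based luciferase reporter assays for GR, AR and PR, run in agonist and antagonist modes. Potency and Emax are averages of at least two determinations, reported with SD.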

CYP2C8 = molecular target: T3, CYP2C8 (Homo sapiens, UniProt P10632); assay: Inhibition of CYP2C8 (unknown origin) at 10 uM using paclitaxel as substrate relative to control; assay type: ADME; conditions: probe paclitaxel
T3 sequence (P10632 whole entry): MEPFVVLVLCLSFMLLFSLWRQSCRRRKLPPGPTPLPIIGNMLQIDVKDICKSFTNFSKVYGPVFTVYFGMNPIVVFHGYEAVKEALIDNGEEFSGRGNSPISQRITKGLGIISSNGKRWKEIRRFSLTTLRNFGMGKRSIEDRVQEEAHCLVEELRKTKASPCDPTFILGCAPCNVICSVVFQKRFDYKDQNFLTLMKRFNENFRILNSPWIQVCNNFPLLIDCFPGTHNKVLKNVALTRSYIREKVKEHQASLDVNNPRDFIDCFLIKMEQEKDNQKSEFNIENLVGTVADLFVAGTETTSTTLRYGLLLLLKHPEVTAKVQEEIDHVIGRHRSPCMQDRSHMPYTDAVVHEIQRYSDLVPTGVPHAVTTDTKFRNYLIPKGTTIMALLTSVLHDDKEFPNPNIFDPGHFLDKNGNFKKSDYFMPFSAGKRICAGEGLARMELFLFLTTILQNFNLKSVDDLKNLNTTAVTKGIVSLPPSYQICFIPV

[2] = Volume of distribution at steady state in rat at 0.5 mg/kg, iv; assay type: ADME, organism-based; conditions: in vivo, read-out: Vdss
Procedure, shortened: (§1)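 Rat PK study. The iv dose of 0.5 mg/kg was given in 10% DMSO, 70% PEG 400 and 20% water. The oral dose of 5 mg/kg was given in 5% DMSO / 95% of 0.2% Tween 80 in 0.25% CMC, adjusted to pH 4 for one compound. Read-outs were CL, Vss, iv t1/2, F, Cmax and AUC.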

[3] = Cmax in rat at 5 mg/kg, po; assay type: ADME, organism-based; set-up: dose 5 mg/kg, route oral; conditions: in vivo; procedure, shortened: as §1
[4] = Cmax in mini-pig at 5 mg/kg, po; assay type: ADME, organism-based, Sus scrofa domesticus; set-up: dose 5 mg/kg, route oral; conditions: in vivo

Question: Which IC50 (Glucocorticoid receptor) does the source give for `CC#C[C@]1(O)CC[C@H]2[C@@H]3CCC4=CC(=O)CC[C@]4(C)[C@H]3[C@@H](c3ccc(N(C)C)cc3)C[C@@]21C` here?
Answer: 29 nM

Question: What about the agonist activity [1] of the same compound?
Answer: inactive

Question: What about the inhibition at 10 µM (CYP2C8) of the same compound?
Answer: 58%

Question: And the Vd [2]?
Answer: 4.7 L/kg

Question: What about the Cmax [3] of the same compound?
Answer: 518 ng/mL

Question: And the Cmax [4]?
Answer: 249 ng/mL
